Laboratory results taken from ChEMBL document CHEMBL2434966, “Novel N-4-piperazinyl-ciprofloxacin-chalcone hybrids: synthesis, physicochemical properties, anticancer and topoisomerase I and II inhibitory activity” (Eur J Med Chem, 2013).
≈ marks a conversion by molar mass, not a printed value.

Tests used:
PC-3 = assay: Growth inhibition of human PC3 cells after 48 hrs by sulforhodamine B assay; format: functional; conditions: PC-3, 48 h
Summary of the method: (§1)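 NCI five-dose screen on the full 60-cell-line panel. Cells were given 10-fold dilutions from 10^-4 to 10^-8 M with continuous 48 h exposure, and growth was read by SRB staining. Percent growth was taken from time-zero, control and treated absorbances. GI50, TGI and LC50 were then derived, the GI50 being the concentration that gives a 50% lower net protein increase than control.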

M14 = assay: Growth inhibition of human M14 cells assessed as cell growth at 10^-5 M after 48 hrs by sulforhodamine B assay; format: functional; conditions: M14, 48 h, read-out: Activity
Summary of the method: (§2)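 NCI 60-cell-line primary screen. Single concentration of 10^-5 M, 48 h incubation. End point by sulforhodamine B protein staining read spectrophotometrically. Reported as percent growth of treated cells relative to untreated control cells.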

MOLT-4 = assay: Growth inhibition of human MOLT4 cells after 48 hrs by sulforhodamine B assay; format: functional; conditions: MOLT-4, 48 h; for CC50: read-out: LC50 (the source's name); summary of the method: as §1
HCT-15 = assay: Growth inhibition of human HCT15 cells after 48 hrs by sulforhodamine B assay; format: functional; conditions: HCT-15, 48 h
Summary of the method: (§3)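 NCI 60-panel five-dose test at 10-fold dilutions, 10^-4 to 10^-8 M, with 48 h continuous exposure and SRB protein read-out. Percent growth derived from time-zero, untreated-control and treated absorbances. GI50 is the concentration where [(Ti-Tz)/(C-Tz)]×100 = 50. TGI is taken at Ti = Tz. LC50 is taken at [(Ti-Tz)/Tz]×100 = -50.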

MCF7 = assay: Growth inhibition of human MCF7 cells assessed as cell growth at 10^-5 M after 48 hrs by sulforhodamine B assay; format: functional; conditions: MCF7, 48 h, read-out: Activity; summary of the method: as §2
NCI-H522 = assay: Growth inhibition of human NCI-H522 cells assessed as cell growth at 10^-5 M after 48 hrs by sulforhodamine B assay; format: functional; conditions: NCI-H522, 48 h, read-out: Activity
Summary of the method: (§4)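 NCI 60-cell-line primary one-dose screen. Cells were exposed to a single 10^-5 M concentration for 48 h. The end point was sulforhodamine B protein staining, read spectrophotometrically. Results are reported as percent growth of treated cells relative to untreated control cells.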

A549 = assay: Growth inhibition of human A549/ATCC cells assessed as cell growth at 10^-5 M after 48 hrs by sulforhodamine B assay; format: functional; conditions: A549, 48 h, read-out: Activity; summary of the method: as §2
SF-295 [1] = assay: Growth inhibition of human SF295 cells assessed as cell growth at 10^-5 M after 48 hrs by sulforhodamine B assay; format: functional; conditions: SF-295, 48 h, read-out: Activity; summary of the method: as §4
NCI-H23 = assay: Growth inhibition of human NCI-H23 cells assessed as cell growth at 10^-5 M after 48 hrs by sulforhodamine B assay; format: functional; conditions: NCI-H23, 48 h, read-out: Activity; summary of the method: as §4
HL-60(TB) = assay: Growth inhibition of human HL-60(TB) cells after 48 hrs by sulforhodamine B assay; format: functional; conditions: HL-60, 48 h; for CC50: read-out: LC50 (the source's name)
Summary of the method: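 NCI 60-panel five-dose screen: cells exposed continuously for 48 h to 10-fold dilutions from 10^-4 to 10^-8 M; SRB protein staining read spectrophotometrically. Percent growth from time-zero, untreated-control and treated absorbances; GI50 is the concentration giving 50% lower net protein increase than control.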

BT-549 = assay: Growth inhibition of human BT549 cells assessed as cell growth at 10^-5 M after 48 hrs by sulforhodamine B assay; format: functional; conditions: BT-549, 48 h, read-out: Activity; summary of the method: as §2
CAKI-1 = assay: Growth inhibition of human CAKI-1 cells after 48 hrs by sulforhodamine B assay; format: functional; conditions: CAKI-1, 48 h; summary of the method: as §3
Malme-3M = assay: Growth inhibition of human MALME-3M cells after 48 hrs by sulforhodamine B assay; format: functional; summary of the method: as §3
SN12C = assay: Growth inhibition of human SN12C cells after 48 hrs by sulforhodamine B assay; format: functional; summary of the method: as §1
[2] = Octanol-phosphate buffer partition coefficient, log P of the compound after 5 hrs by shake-flask method; format: physicochemical
Summary of the method: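 Shake-flask method: 100 µL of 0.2 mg/mL stock diluted into 1.9 mL phosphate buffer pH 7.4 plus 2 mL mutually saturated n-octanol, protected from light. Vortexed 3 min, shaken 5 h at 25 °C. Both phases assayed by UV at 272 nm; log P = log([octanol]/[aqueous]), run in triplicate.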

[3] = Aqueous solubility of the compound at pH 7.8 by UV spectroscopic analysis; format: physicochemical; conditions: aqueous solution
Summary of the method: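 Excess solid (10 mg) shaken in buffer at pH 6.9 or 7.8, 37 °C. The filtrate was diluted into the linear calibration range and dissolved drug measured by UV absorbance at λmax 272 nm. Values are the average of at least three agreeing independent measurements.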

SK-MEL-2 = assay: Growth inhibition of human SK-MEL-2 cells after 48 hrs by sulforhodamine B assay; format: functional; conditions: SK-MEL-2, 48 h; for CC50: read-out: LC50 (the source's name); summary of the method: as §1
T47D = assay: Growth inhibition of human T47D cells assessed as cell growth at 10^-5 M after 48 hrs by sulforhodamine B assay; format: functional; conditions: read-out: Activity
Summary of the method: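 NCI primary one-dose screen: single concentration of 10^-5 M added to culture, 48 h incubation, SRB protein-dye endpoint. Percent growth of treated cells measured spectrophotometrically against untreated controls.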

SF-295 [4] = assay: Growth inhibition of human SF295 cells after 48 hrs by sulforhodamine B assay; format: functional; conditions: SF-295, 48 h; summary of the method: as §1
786-0 = assay: Growth inhibition of human 786-0 cells after 48 hrs by sulforhodamine B assay; format: functional; conditions: 786-0, 48 h; summary of the method: as §3
MDA-MB-231 = assay: Growth inhibition of human MDA-MB-231 cells assessed as cell growth at 10^-5 M after 48 hrs by sulforhodamine B assay; format: functional; conditions: MDA-MB-231, 48 h, read-out: Activity; summary of the method: as §4
SW-620 = assay: Growth inhibition of human SW620 cells after 48 hrs by sulforhodamine B assay; format: functional; conditions: SW-620, 48 h; for CC50: read-out: LC50 (the source's name)
Summary of the method: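 NCI 60-cell panel, five concentrations (10-fold dilutions, 0.01–100 µM), 48 h continuous exposure; SRB protein stain read spectrophotometrically. Percent growth from time-zero, untreated-control and treated absorbances. GI50 is the concentration giving 50% lower net protein increase than control. Values beyond the tested range are reported as more or less than the highest or lowest concentration.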

[5] = Growth inhibition of human Hs 578T cells assessed as cell growth at 10^-5 M after 48 hrs by sulforhodamine B assay; format: functional; conditions: read-out: Activity; summary of the method: as §2

## COc1cc(/C=C/C(=O)c2ccc(NC(=O)CN3CCN(c4cc5c(cc4F)c(=O)c(C(=O)O)cn5C4CC4)CC3)cc2)cc(OC)c1OC
PC-3
  GI50: 0.56 µM
  LC50: > 100 µM
  TGI: > 100 µM
M14
  growth at 10 µM: -14.1%
MOLT-4
  GI50: 0.31 µM
  CC50: > 100 µM
HCT-15
  GI50: 0.45 µM
  LC50 (concentration giving 50% net cell kill): > 100 µM
  TGI: > 100 µM
MCF7
  growth at 10 µM: 26.5%
NCI-H522
  growth at 10 µM: -71.5%
A549
  growth at 10 µM: -19.2%
SF-295 [1]
  growth at 10 µM: -27.2%
NCI-H23
  growth at 10 µM: -35.6%
HL-60(TB)
  GI50: 1.11 µM
  TGI: > 100 µM
  CC50: > 100 µM
BT-549
  growth at 10 µM: -86.7%
CAKI-1
  GI50: 1.13 µM
  LC50 (concentration killing 50% of starting cells): > 100 µM
  TGI: > 100 µM
Malme-3M
  GI50: 1.81 µM
  LC50: > 100 µM
  TGI: 7.65 µM
SN12C
  GI50: 0.53 µM
  LC50 (lethal concentration, 50% net cell kill): > 100 µM
  TGI: 12.2 µM
[2]
  logP at 5 h: 0.753
[3]
  solubility: 2.01 µg/mL (≈ 2.94 µM)
SK-MEL-2
  GI50: 1.98 µM
  TGI: 5.38 µM
  CC50: 43.7 µM
T47D
  growth at 10 µM: 17.6%
SF-295 [4]
  GI50: 0.53 µM
  LC50 (concentration giving 50% net cell kill): 53.1 µM
  TGI: 3.13 µM
786-0
  GI50: 0.6 µM
  LC50: 7.7 µM
  TGI: 2.38 µM
MDA-MB-231
  growth at 10 µM: 27.6%
SW-620
  GI50: 0.42 µM
  TGI: 3.2 µM
  CC50: > 100 µM
[5]
  growth at 10 µM: 76.8%

## O=C(CN1CCN(c2cc3c(cc2F)c(=O)c(C(=O)O)cn3C2CC2)CC1)Nc1ccc(C(=O)/C=C/c2ccccc2)cc1
PC-3
  GI50: 3.16 µM
  LC50: > 100 µM
  TGI: > 100 µM
M14
  growth at 10 µM: 31.9%
MOLT-4
  GI50: 5.13 µM
  TGI: > 100 µM
  CC50: > 100 µM
HCT-15
  GI50: 3.68 µM
  LC50 (concentration giving 50% net cell kill): > 100 µM
  TGI: > 100 µM
MCF7
  growth at 10 µM: 12.5%
NCI-H522
  growth at 10 µM: 10.6%
A549
  growth at 10 µM: 4.12%
SF-295 [1]
  growth at 10 µM: 15.2%
NCI-H23
  growth at 10 µM: 24%
HL-60(TB)
  GI50: 9.44 µM
  TGI: > 100 µM
  CC50: > 100 µM
BT-549
  growth at 10 µM: 9.61%
CAKI-1
  GI50: 1.76 µM
  LC50 (concentration killing 50% of starting cells): > 100 µM
  TGI: 5.32 µM
Malme-3M
  GI50: 2.89 µM
  LC50: > 100 µM
  TGI: 8.87 µM
SN12C
  GI50: 3.02 µM
  LC50 (lethal concentration, 50% net cell kill): > 100 µM
  TGI: > 100 µM
[2]
  logP at 5 h: 1.29
[3]
  solubility: 2.53 µg/mL (≈ 4.25 µM)
SK-MEL-2
  GI50: 2.94 µM
  TGI: 11.3 µM
  CC50: > 100 µM
T47D
  growth at 10 µM: 85.1%
SF-295 [4]
  GI50: 2.11 µM
  LC50 (concentration giving 50% net cell kill): > 100 µM
  TGI: 6.25 µM
786-0
  GI50: 4.5 µM
  LC50: > 100 µM
  TGI: > 100 µM
MDA-MB-231
  growth at 10 µM: 55.1%
SW-620
  GI50: 3.8 µM
  TGI: > 100 µM
  CC50: > 100 µM
[5]
  growth at 10 µM: 51.9%
